Test results from ChEMBL document CHEMBL5126632, “Balancing Affinity, Selectivity, and Cytotoxicity of Hydrazone-Based G-Quadruplex Ligands for Activation of Interferon β Genes in Cancer Cells” (J Med Chem, 2022).
Calls of active or inactive are those of the source. The calls are words filed in the database; no cut-off is given here.

Tests used:
[1] = Cytotoxicity against mouse MNMCA1 cells assessed as cell survival preincubated for 24 hrs with compound further incubated for 48 hrs in drug free medium by MTT assay; type: functional, cell-based
Summary of the method: (§1)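 Exponentially growing cells seeded and treated 24 h after seeding with increasing concentrations for 24 h. Cells then recovered 48 h in drug-free medium. MTT added for 1 h at 37 °C, formazan dissolved in DMSO, absorbance read at 540 nm. IC50 from linear regression. Means ± SEM of two independent experiments in triplicate.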

[2] = test system: Quadruplex DNA; assay: Stabilization of human Tel26 G4 quadruplex DNA assessed as thermal stability by measuring difference in melting temperature t1/2 by circular dichroism spectroscopy; type: nucleic-acid assay
[3] = test system: Quadruplex DNA; assay: Stabilization of c-kit1 G4 quadruplex d(DNA AGGGAGGGCGCTGGGAGGAGGG) DNA (unknown origin) assessed as thermal stability by measuring difference in melting temperature t1/2 by circular dichroism spectroscopy (reference value: 54 +/- 0.5 degC); type: nucleic-acid assay
[4] = test system: Quadruplex DNA; assay: Stabilization of c-kit2 G4 quadruplex d(CGGGCGGGCGCTAGGGAGGGT) DNA (unknown origin) assessed as thermal stability by measuring difference in melting temperature t1/2 by circular dichroism spectroscopy (reference value: 61.5 +/- 0.5 degC); type: nucleic-acid assay
[5] = test system: Quadruplex DNA; assay: Stabilization of c-myc G4 quadruplex d(TTAGGGTTAGGGTTAGGGTTAGGGTT) DNA (unknown origin) assessed as thermal stability by measuring difference in melting temperature t1/2 by circular dichroism spectroscopy (reference value: 72 +/- 0.5 degC); type: nucleic-acid assay
[6] = Stabilization of d(CGC GAA TTC GCG TIT CGC GAA TTC GCG) DNA hairpin (unknown origin) assessed as thermal stability by measuring difference in melting temperature t1/2 by circular dichroism spectroscopy (reference value: 75.4 +/- 0.2 degC)
Summary of the method: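 CD melting of 15 μM annealed hairpin duplex in 5 mM K phosphate pH 7.0 with 20 mM KCl, with or without ligand at 2 molar equiv added to the folded DNA. The signal was followed at 252 nm from 20 to 100 °C at 1 °C/min, with T1/2 taken from a curve fit. ΔT1/2 is relative to DNA alone; duplicate runs, averaged.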

[7] = Stabilization of F-c-kit1-T (unknown origin) assessed as difference in melting temperature t1/2 in presence of d(CGC GAA TTC GCG TIT CGC GAA TTC GCG) DNA hairpin (unknown origin) measured at 1:15 G4 to hairpin DNA ratio by FRET assay
Summary of the method: (§2)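 FRET melting of 0.2 μM prefolded FAM/TAMRA dual-labelled c-kit1 G4 in 5 mM K phosphate pH 7.0 with 20 mM KCl. Ligand was added at 2 molar equiv, with unlabelled hairpin competitor at 3 or 10 μM final (15 or 50 equiv relative to G4). FAM emission was read at 520 nm (excitation 492 nm) while heating at 0.2 °C/min over 15–90 °C. ΔT1/2 is relative to no ligand; at least duplicate, averaged.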

[8] = Stabilization of F-c-kit1-T (unknown origin) assessed as difference in melting temperature t1/2 in presence of d(CGC GAA TTC GCG TIT CGC GAA TTC GCG) DNA hairpin (unknown origin) measured at 1:50 G4 to hairpin DNA ratio by FRET assay; summary of the method: as §2
[9] = test system: Quadruplex DNA; assay: Stabilization of F-c-kit1-T quadruplex DNA (unknown origin) by measuring difference in melting temperature t1/2 by FRET assay; type: nucleic-acid assay
Summary of the method: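 FRET melting of 0.2 μM prefolded FAM/TAMRA-labelled c-kit1 in 5 mM potassium phosphate pH 7.0 with 20 mM KCl, with ligand at 2 molar equiv. Unlabelled hairpin competitor added at 3 or 10 μM (15 or 50 equiv). FAM emission at 520 nm (excitation 492 nm) followed from 15 to 90 °C at 0.2 °C/min. ΔT1/2 versus no ligand. At least duplicate.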

[10] = target: Quadruplex DNA; assay: Binding affinity to c-kit1 G4 quadruplex d(DNA AGGGAGGGCGCTGGGAGGAGGG) DNA (unknown origin) assessed as dissociation constant by Microscale thermophoresis analysis; type: nucleic-acid assay
Summary of the method: (§3)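 MST with Cy5.5-labelled G4 oligonucleotide held at 20 nM, folded in 5 mM potassium phosphate pH 7.0 with 20 mM KCl plus 0.1% Tween. Ligand in 1:2 serial dilution mixed 1:1 with DNA, 20% DMSO final. Kd taken from binding curves.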

[11] = target: Quadruplex DNA; assay: Binding affinity to c-kit2 G4 quadruplex d(CGGGCGGGCGCTAGGGAGGGT) DNA (unknown origin) assessed as dissociation constant by Microscale thermophoresis analysis; type: nucleic-acid assay; summary of the method: as §3
[12] = target: Quadruplex DNA; assay: Binding affinity toc-myc G4 quadruplex d(TTAGGGTTAGGGTTAGGGTTAGGGTT) DNA (unknown origin) assessed as dissociation constant by Microscale thermophoresis analysis; type: nucleic-acid assay; summary of the method: as §3
[13] = test system: U2OS; assay: Cytotoxicity against human U2OS cells assessed as cell survival preincubated for 24 hrs with compound further incubated for 48 hrs in drug free medium by MTT assay; type: functional, cell-based; summary of the method: as §1
[14] = test system: U2OS; assay: Induction of DNA damage in human U2OS cells assessed as increase in gammaH2AX phosphorylation at S139 incubated for 24 hrs by immunofluorescence microscopy; type: functional, cell-based; details: read-out: IC50 (the source's name)
Summary of the method: (§4)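 U2OS cells treated 24 h. Fixed with 4% formaldehyde, permeabilized with 0.5% Triton X-100, blocked with 8% BSA, stained with anti-γH2AX (1:500) and Alexa Fluor 594 secondary, DAPI counterstain. Fluorescence microscopy signal quantified as fold over untreated.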

[15] = test system: U2OS; assay: Induction of DNA damage in human U2OS cells assessed as fold increase in gammaH2AX phosphorylation at […] by measuring fold change at 10 uM incubated for 24 hrs by immunofluorescence microscopy; type: functional; summary of the method: as §4
[16] = Genotoxicity in mouse MNMCA1 cells assessed as induction of micronuclei formation at 5 uM incubated for 24 hrs by measuring fold change by DAPI staining based analysis; type: toxicity, cell-based; details: mnmca1, 24 h
[17] = target: Quadruplex DNA; assay: Displacement of thiazole orange from c-kit1 G4 quadruplex d(DNA AGGGAGGGCGCTGGGAGGAGGG) DNA (unknown origin) assessed as relative affinity by fluorescent intercalator displacement assay; type: nucleic-acid assay
Summary of the method: (§5)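 G4 DNA at 0.25 μM with 0.5 μM thiazole orange in 5 mM potassium phosphate pH 7.0 containing 20 mM KCl (LiCl for c-myc), 20 °C. Ligand titrated from 0.5 to 20 molar equiv with 3 min equilibration per addition. Excitation 485 nm, emission 500–650 nm. %displacement = 100 − (F/F0×100); DC50 is the concentration displacing 50% TO. Duplicate titrations.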

[18] = target: Quadruplex DNA; assay: Displacement of thiazole orange from c-kit2 G4 quadruplex d(CGGGCGGGCGCTAGGGAGGGT) DNA (unknown origin) assessed as relative affinity by fluorescent intercalator displacement assay; type: nucleic-acid assay; summary of the method: as §5
[19] = target: Quadruplex DNA; assay: Displacement of thiazole orange from c-myc G4 quadruplex d(TTAGGGTTAGGGTTAGGGTTAGGGTT) DNA (unknown origin) assessed as relative affinity by fluorescent intercalator displacement assay; type: nucleic-acid assay; summary of the method: as §5
[20] = test system: Quadruplex DNA; assay: Stabilization of G4 quadruplex DNA in human U2OS cells assessed as BG4 foci formation by measuring fold increase in G4 structure at 10 uM by immunofluorescence microscopy; type: cell-based
Summary of the method: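 U2OS cells on coverslips treated for […]. Fixed in methanol/acetic acid 3:1, permeabilized with 0.1% Triton X-100, blocked in 2% milk. Stained with 0.5 μg BG4 for 2 h, then anti-FLAG and Alexa Fluor 488 secondary. Signal quantified as fold over untreated.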

[21] = Genotoxicity in mouse MNMCA1 cells assessed as induction of micronuclei formation measured after 24 hrs by DAPI staining based analysis; type: toxicity, cell-based; details: mnmca1, 24 h
[22] = test system: MNMCA1; assay: Activation of IFN-beta in mouse MNMCA1 cells at 15 to 30 uM pretreated for 24 hrs followed by 48 hrs of drug recovery by ELISA; type: functional, cell-based; details: dose 15-30 µM, time 72.0 hrs
Summary of the method: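 MNMCA1 cells treated 24 h with compound at 15 or 30 μM, then 48 h recovery in fresh drug-free medium. IFN-B protein measured by ELISA in collected culture supernatants.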

[23] = Genotoxicity in mouse MNMCA1 cells assessed as induction of micronuclei formation at 1 uM incubated for 24 hrs by measuring fold change by DAPI staining based analysis; type: toxicity, cell-based; details: mnmca1, 24 h

SMILES	IC50 [1]	ΔTm [2]	ΔTm [3]	ΔTm [4]	ΔTm [5]	ΔTm [6]	ΔTm [7]	ΔTm [8]	ΔTm [9]	Kd [10]	Kd [11]	Kd [12]	IC50 [13]	EC50 [14]	fold change (FC) [15]	fold change (FC) [16]	IC50 [17]	IC50 [18]	IC50 [19]	fold change (FC) [20]	further results
OCc1c(-c2ccccc2)nc2n1ccc1nc(-c3ccccc3)c(/C=N/NC3=NCCN3)n12	12100 nM	2 °C	7.1 °C	14.7 °C	1.7 °C	1.3 °C	7.8 °C	8.4 °C	8 °C	8000 nM	2500 nM	37000 nM	24500 nM	24000 nM	1.55	2.5					
Cc1ccc(-c2nc3ccn4c(/C=N/NC(=N)N)c(-c5ccccc5)nc4n3c2/C=N/NC(=N)N)cc1	38500 nM	4.8 °C	18.2 °C	> 30 °C	16.9 °C	1.3 °C	22.2 °C	19.2 °C	25.4 °C	30 nM	40 nM	1500 nM	46800 nM	46000 nM			1400 nM	1400 nM	1600 nM	2.4	fold change (FC) [21]: 0.4; Activity [22]: Active
N=C(N)N/N=C/c1c(-c2ccccc2)nc2ccn3c(CO)c(-c4ccccc4)nc3n12	35700 nM	1.8 °C	9.7 °C	18.6 °C	2.8 °C	2.3 °C	11.1 °C	12.1 °C	10 °C	2000 nM	1300 nM	8000 nM	14300 nM	14000 nM	2.32	2.5					
Clc1ccc(-c2nc3ccn4c(/C=N/NC5=NCCN5)c(-c5ccccc5)nc4n3c2/C=N/NC2=NCCN2)cc1	23500 nM	6.3 °C	15.5 °C	22 °C	7.4 °C	1.2 °C	21.4 °C	19.6 °C	24.6 °C	380 nM	490 nM	3000 nM	20200 nM	20000 nM	1.37		2700 nM	1700 nM	1800 nM	0.77	fold change (FC) [21]: 0.4
N=C(N)N/N=C/c1c(-c2ccccc2)nc2ccn3c(C=O)c(-c4ccccc4)nc3n12	1900 nM	4.3 °C	11.2 °C	24.2 °C	5.8 °C	1.7 °C	21.6 °C	22.2 °C	22 °C	300 nM	370 nM	7000 nM	2600 nM	2400 nM	2.32						fold change (FC) [23]: 2.5
O=Cc1c(-c2ccccc2)nc2n1ccc1nc(-c3ccccc3)c(/C=N/NC3=NCCN3)n12	2300 nM												4000 nM	4000 nM	1.55						fold change (FC) [23]: 2.5
